# Experimental data reported in PubChem BioAssay AID624467 (The Scripps Research Institute Molecular Screening Center, 2012).
# Out of some 360,000 compounds screened, about 3,600 (1%) were called active. This is one part of a sample in which actives are shown more often than they occur.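 How the source made its calls: active means activation above the mean activation of all test compounds in the run plus 3 SD (cut at about 38% in these data); inactive means the rest.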
# Target: Trace amine-associated receptor 1 (Homo sapiens) (UniProt Q96RJ0)
# Assay: activators of TAAR1 calcium mobilization – Fluo-8 calcium fluorescence, CHO RD-HGA16 cells, primary screen (AID 624467)
# Settings: CHO RD-HGA16 TAAR1, Fluo-8 calcium fluorescence; at 3 µM; stronger effect = higher value
# In short: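 Test system: RD-HGA16 (CHO) cells co-expressing Gα16 and hTAAR1; dosing: one-point dosing at 3 µM (nominal); timing: 17-24 h seeding, 75 min 37 °C dye, 30 min RT; signal: kinetic Fluo-8 calcium fluorescence; read-out basis: % activation relative to PEA EC100 response; controls: DMSO and PEA EC100; replicates: n 1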
# Trace amine-associated receptor 1 (Homo sapiens), sequence (Q96RJ0 whole entry, looked up): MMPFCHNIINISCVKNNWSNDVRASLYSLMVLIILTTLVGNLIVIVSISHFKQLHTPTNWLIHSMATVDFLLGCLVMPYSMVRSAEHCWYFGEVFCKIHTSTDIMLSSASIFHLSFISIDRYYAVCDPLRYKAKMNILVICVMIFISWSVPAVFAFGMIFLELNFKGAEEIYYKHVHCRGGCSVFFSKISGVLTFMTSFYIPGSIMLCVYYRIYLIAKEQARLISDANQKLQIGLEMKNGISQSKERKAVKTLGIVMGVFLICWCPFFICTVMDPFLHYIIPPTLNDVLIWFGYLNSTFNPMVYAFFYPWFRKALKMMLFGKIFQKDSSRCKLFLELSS
row,Compound,activation
1,O=C(N/N=C/c1c(O)n(C2CC2)c(=S)[nH]c1=O)c1ccccc1Cl,-1.25% (inactive)
2,CCOC(=O)C1SC2(C(F)(F)C(F)F)CC1(O)c1c(c(OC)c3occc3c1OC)O2 (stereo not given),2.66% (inactive)
3,Cc1cc(N2CCNC[C@@H]2C)ccc1N1CC[C@H](O)C1,0.68% (inactive)
4,COc1ccc(-c2nn(CCC#N)cc2C(=O)O)cc1,0.78% (inactive)
5,CCN1CC2C3CCC(C)(O3)C2C1 (stereo not given),1.68% (inactive)
6,CC12CN3CC(C)(CN(C1)C3c1cccs1)C2 (stereo not given),8.25% (inactive)
7,C[N+]12CN3CN(CN(C3)C1)C2,4.95% (inactive)
8,CCC(=O)OC(Cc1ccccc1)(c1ccccc1)C(C)CN(C)C (stereo not given),1.23% (inactive)
9,COC(=O)COc1cc(C)cc2oc(=O)c3c(c12)CCCC3,15.7% (inactive)
10,CCN(CC)C(=O)[C@@H]1C=C2c3cccc4[nH]c(Br)c(c34)C[C@H]2N(C)C1,0.25% (inactive)
11,COc1cccc(OC)c1C(=O)NC(=S)N1C[C@H]2C[C@H](C1)c1cccc(=O)n1C2,4.06% (inactive)
12,CCC(C)NC1(c2ccccc2)CCCCC1 (stereo not given),3.45% (inactive)
13,COc1ccc(Br)cc1CNCCc1cccc(Cl)c1,49.1% (active)
14,COc1ccc2c(c1)[C@@]13CCCCC1[C@@H](C2)NCC3 (stereo not given in full),4.44% (inactive)
15,CCOP(=O)(OCC)C(NC(=O)NC)C(N)=O (stereo not given),1.74% (inactive)
16,CC(=NCc1ccc2c(c1)OCO2)c1c(O)[nH]c(=O)[nH]c1=O,4.1% (inactive)
17,c1ccc(CCNC2CCCCCC2)cc1,87.1% (active)
18,CCC(=NCCc1ccccc1)c1c(O)n(C2CCCCC2)c(=O)[nH]c1=O,82.8% (active)
19,CCOc1cccc(=NC2CCCCC2)c2c(C)[nH]c(C)c12,2.88% (inactive)
20,OC(CNC1CCCCC1)c1ccccc1 (stereo not given),0.51% (inactive)

row,Compound,activation
1,CC(=O)Nc1ccc(C(=O)C(Cc2ccccc2)N(C)C)cc1 (stereo not given),5.99% (inactive)
2,COc1cc(C(=O)N2Cc3ccc(Br)cc3-n3nncc3C2)cc(OC)c1OC,1.8% (inactive)
3,C[C@]12CCC3C(CC[C@H]4[C@H](O)[C@H](O)CC[C@]34C)C1CCC2=O (stereo not given in full),4.54% (inactive)
4,c1ccc(C(CN2CCCCC2)c2ccccc2)cc1,5.89% (inactive)
5,COc1ccc(-n2nnnc2C(c2cccc3ccccc23)N2CCC(n3c(=O)[nH]c4ccccc43)CC2)cc1 (stereo not given),3.04% (inactive)
6,Cc1ccc2c(c1)=C/C(=C\c1c(O)[nH]c(=O)[nH]c1=O)C(=O)N=2,0.28% (inactive)
7,Clc1ccc([C@@H]2CC3CCC2N3)cn1 (stereo not given in full),0.89% (inactive)
8,O=C1CC(=O)N(Cc2ccccc2)C(=O)N1CCCCCCN1C(=O)CC(=O)N(Cc2ccccc2)C1=O,1.5% (inactive)
9,COc1ccc(CNCCc2ccc3c(c2)OCO3)c(OC)c1OC,2.45% (inactive)
10,CNC(=S)N/N=C1\C2CN3CCN(C2)CC1(c1ccccc1)C3,2.42% (inactive)
11,CC(=O)c1c(O)n(C2CCCCCC2)c(=O)[nH]c1=O,2.62% (inactive)
12,c1ccc2sc(N3CCNCC3)nc2c1,10.3% (inactive)
13,CCCCC(=O)N/N=C/c1c(O)n(CCC2=CCCCC2)c(=O)[nH]c1=O,3.56% (inactive)
14,Cc1ccc(CN2CCCC(C(=O)c3ccc4c(c3)OCO4)C2)cc1C (stereo not given),5.3% (inactive)
15,CCN(CC)C(=O)c1ccc(NC(=O)c2cc(-n3cnnc3)ccc2Cl)cc1,8.2% (inactive)
16,O=S(=O)(c1ccccc1)N1CCC2CCNC2C1 (stereo not given),2.18% (inactive)
17,COc1cc(OC)cc(C(=O)NCCN2CCC3(CC2)C(=O)NCN3c2ccccc2)c1,0.43% (inactive)
18,O=C1NC(=O)N(Cc2ccco2)C(=O)/C1=C\c1ccc(-c2ccc(F)cc2)o1,51.8% (active)
19,O=c1[nH]c(=O)n(CCc2ccccc2)c(O)c1/C=N/N1CCOCC1,7.45% (inactive)
20,Clc1ccc2nc3c(c(-c4ccccc4)c2c1)CNCC3,55% (active)

row,Compound,activation
1,CC(Cc1ccccc1)NCCC(c1ccccc1)c1ccccc1 (stereo not given),44.2% (active)
2,CCCCC(=O)N/N=C/c1c(O)n(CC)c(=S)n(CC)c1=O,115% (active)
3,COc1ccc(CNCCc2c[nH]c3ccccc23)cc1OC,1.21% (inactive)
4,CS(=O)(=O)N1CCC2CCNC2C1 (stereo not given),2.13% (inactive)
5,CC(CC(C#N)(c1ccccc1)c1ccccc1)N1CCCCC1 (stereo not given),1.72% (inactive)
6,Brc1ccc2c(c1)CNCc1cnnn1-2,2.44% (inactive)
7,CC(Cc1ccccc1)NC=O (stereo not given),68.4% (active)
8,Cc1cccc(N2C(=O)NC(=O)/C(=C\c3cnn(-c4ccccc4)c3)C2=O)c1,44.9% (active)
9,CCCCCCN=C(CC)c1c(O)n(CCCC)c(=O)[nH]c1=O,18.9% (inactive)
10,NCC(O)c1ccc(O)cc1 (stereo not given),80.5% (active)
11,CC(=NC1CCN(Cc2ccccc2)CC1)c1c(O)n(C)c(=O)n(C)c1=O,-0.62% (inactive)
12,S=C(NCCc1ccccc1)N1Cc2cc(N3CCOCC3)ccc2-n2nncc2C1,25.3% (inactive)
13,O=c1[nH]c2ccccc2n1C1CCN(C(c2ccccc2)c2nnnn2Cc2ccccc2)CC1 (stereo not given),10.1% (inactive)
14,COc1ccc(NC(=O)N2CCC3(CC2)OCCO3)c(OC)c1,4.78% (inactive)
15,CC(C)CN1Cc2cc(N3CCCCC3)ccc2-n2nncc2C1,-1.61% (inactive)
16,O=C(CN1CCCC1=O)NCCc1ccccc1,38.6% (active)
17,c1cc2c(cc1CCNC1CCCCCC1)OCO2,4.36% (inactive)
18,Cn1c(O)c(C=NCCCC(=O)O)c(=O)n(C)c1=O,1.16% (inactive)
19,O=c1[nH]c2ccccc2n1C1CCN(C(c2ccnc3ccccc23)c2nnnn2Cc2ccccc2)CC1 (stereo not given),40.5% (active)
20,O=c1c2ccccc2nc(/C=C/c2ccco2)n1-c1ccccc1O,0.46% (inactive)
